These results are taken from ChEMBL document CHEMBL1131136, “4-(beta-Arylvinyl)-3-(beta-arylvinylketo)-1-ethyl-4-piperidinols and related compounds: a novel class of cytotoxic and anticancer agents” (J Med Chem, 1998).

One experiment relates to P388. As to the kind of experiment: Cytotoxicity evaluated against P388 cells. The following applies: Mus musculus. The format is functional, cell-based.
The species named for experiment [1] is Homo sapiens. In words: Cytotoxicity evaluated against human tumor. It is filed as functional. In outline: (§1)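 NCI panel of about 55 human tumor cell lines covering leukemia, melanoma, non-small-cell lung, colon, CNS, ovarian, renal, prostate and breast cancers, with some compounds tested on small-cell lung instead of prostate and breast.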
For the next experiment, the system named is L1210. As to the kind of experiment: Cytotoxicity evaluated against L1210 cells. The format is functional, cell-based. As to conditions: Mus musculus.
The subject of experiment [2] is Mus musculus. In words: Optimal value of the percentage reduction of the median treated CAKI-1 tumor weight compared to the median control tumor weight at the dose of 16.8 mg/kg. It is filed as functional. In a few lines:
(§2)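 The NCI Developmental Therapeutics Program passaged human tumor xenografts in athymic mice. % T/C is the optimal ratio of median treated to median control tumor weight. Tumor-growth delay (% ILS) was the increase in median days for treated tumors to reach a set size compared with controls.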

Experiment [3] concerns Mus musculus. In words: Optimal value of the percentage reduction of the median treated KM12 tumor weight compared to the median control tumor weight at the dose of 16.8 mg/kg. It is filed as functional. In outline: as §2
For experiment [4], the system named is Mus musculus. As to the kind of experiment: Optimal value of the percentage reduction of the median treated COLO 205 tumor weight compared to the median control tumor weight at the dose of 16.8 mg/kg. It is filed as functional. In outline:
as §2

The subject of experiment [5] is Mus musculus. As to the kind of experiment: Percentage increase in the median time in days for the CAKI-1 treated tumor to reach a certain size compared to controls at the dose of 16.8 mg/kg. The format is functional. In a few lines:
(§3)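 Human tumor xenografts passaged in athymic mice, tested by the NCI Developmental Therapeutics Program. %ILS is the percentage increase in median days for treated tumors to reach a set size versus untreated controls.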

The test system of experiment [6] is Mus musculus. In words: Percentage increase in the median time in days for the KM12 treated tumor to reach a certain size compared to controls at the dose of 25 mg/kg. The format is functional. In a few lines:
as §3

For experiment [7], the system named is Mus musculus. In words: Percentage increase in the median time in days for the COLO 205 treated tumor to reach a certain size compared to controls at the dose of 16.8 mg/kg. It is filed as functional. In outline: as §3
For experiment [8], the species on record is Homo sapiens. In words: Cytotoxicity evaluated against human tumor. It is filed as functional. In a few lines:
as §1

Experiment [9] relates to Mus musculus. In words: Optimal value of the percentage reduction of the median treated SW-620 tumor weight compared to the median control tumor weight at the dose of 80 mg/kg. It is filed as functional. In outline: as §2
In experiment [10] the test system is Mus musculus. As to the kind of experiment: Optimal value of the percentage reduction of the median treated NCI-H522 tumor weight compared to the median control tumor weight at the dose of 80 mg/kg. The format is functional. In a few lines:
as §2

In experiment [11] the test system is Mus musculus. In words: Percentage increase in the median time in days for the NCI-H522 treated tumor to reach a certain size compared to controls at the dose of 80 mg/kg. It is filed as functional. In outline:
as §3

Experiment [12] concerns Mus musculus. In words: Percentage increase in the median time in days for the COLO 205 treated tumor to reach a certain size compared to controls at the dose of 200 mg/kg. The format is functional. In a few lines: as §3
In experiment [13] the test system is Mus musculus. As to the kind of experiment: Percentage increase in the median time in days for the SW-620 treated tumor to reach a certain size compared to controls at the dose of 80 mg/kg. It is filed as functional. In outline:
as §3

In experiment [14] the test system is Mus musculus. In words: Optimal value of the percentage reduction of the median treated COLO 205 tumor weight compared to the median control tumor weight at the dose of 200 mg/kg. The format is functional. In a few lines: as §2

For the molecule `CC[N+]1(C)CC[C@@](O)(c2ccc(OC)cc2)[C@H](C(=O)c2ccc(OC)cc2)C1` (stereo partly drawn), the IC50 with P388 was found to be 0.98 µM; in the experiment filed under Homo sapiens [1], 10.2 µM.
Turning to `CC[N+]1(C)CC[C@@](O)(/C=C/c2ccc(C)cc2)[C@H](C(=O)/C=C/c2ccc(C)cc2)C1` (stereo partly drawn), the IC50 with P388 was determined as 0.62 µM; with L1210, 13.8 µM.
As for `CC[N+]1(C)CC[C@@](O)(c2ccc(C)cc2)[C@H](C(=O)c2ccc(C)cc2)C1` (stereo partly drawn), the results for the IC50 in the experiment with P388 and in the experiment listed under Homo sapiens [1] were 2.1 µM and 50.1 µM, respectively.
`CC[N+]1(C)CC[C@@](O)(c2ccc(Cl)c(Cl)c2)[C@H](C(=O)c2ccc(Cl)c(Cl)c2)C1` (stereo partly drawn): the IC50 with P388 was found to be 2.3 µM; in the experiment on L1210, 33.6 µM; in the experiment filed under Homo sapiens [1], 9.54 µM.
Take `CC[N+]1(C)CC[C@@](O)(c2ccc(Cl)cc2)[C@H](C(=O)c2ccc(Cl)cc2)C1` (stereo partly drawn): the IC50 with P388 was 1.5 µM; in the experiment listed under Homo sapiens [1] it was 12.9 µM.
In turn, `CC[N+]1(C)CC[C@@](O)(c2ccccc2)[C@H](C(=O)c2ccccc2)C1` (stereo partly drawn) returned a half-maximal inhibitory concentration (IC50) with P388 of 1.3 µM.
Turning to `CC[N+]1(C)CC[C@@](O)(/C=C/c2ccccc2)[C@H](C(=O)/C=C/c2ccccc2)C1.[Br-]` (stereo partly drawn), the figures for the T/C in the experiment with Mus musculus [2], in the experiment with Mus musculus [3] and in the experiment with Mus musculus [4] were 43%, 45% and 20%, respectively. Besides, the IC50 came out at 2.27 µM with P388 and 8.31 µM in the experiment listed under Homo sapiens [1]. Further, the ILS at 16.8 mg/kg in the experiment with Mus musculus [5] worked out at 6%; in the experiment on Mus musculus [7] it was 14%. Besides, in the experiment on Mus musculus [6], the ILS at 25 mg/kg is 5%.
On to `CC[N+]1(C)CC[C@@](O)(/C=C/c2ccc(Cl)c(Cl)c2)[C@H](C(=O)/C=C/c2ccc(Cl)c(Cl)c2)C1` (stereo partly drawn), for which the IC50 with P388 is 0.64 µM; with L1210, 21.4 µM; in the experiment filed under Homo sapiens [1], 2.19 µM.
For the molecule `CCN1CC[C@@](O)(/C=C/c2ccc(Cl)c(Cl)c2)[C@H](C(=O)/C=C/c2ccc(Cl)c(Cl)c2)C1`, the IC50 in the experiment with P388 is 0.4 µM; in the experiment filed under Homo sapiens [1], 0.38 µM.
Take `CCN(CC)CC(C)(C)C(=O)/C=C/c1ccc(Cl)cc1`: the figures for the IC50 with P388 and with L1210 were 2.2 µM and 6.39 µM, respectively.
Turning to `O=C(CCN1CCN(CCC(=O)c2ccccc2)CC1)c1ccccc1`, the IC50 in the experiment with P388 was 2.84 µM; in the experiment on L1210, 9.71 µM.
For `CCN1CC[C@@](O)(/C=C/c2ccccc2)[C@H](C(=O)/C=C/c2ccccc2)C1`, the IC50 in the experiment on P388 is 1.4 µM; with L1210, 5.3 µM; in the experiment filed under Homo sapiens [1], 2.75 µM.
For `CCN1CC[C@@](O)(/C=C/c2ccccc2C)[C@H](C(=O)/C=C/c2ccccc2C)C1`, in that order: 1.89 µM, 12.6 µM and 2.46 µM.
As to `CCN(CC)CCC(=O)c1ccc(C)cc1`, the results for the IC50 in the experiment on P388, with L1210 and in the experiment listed under Homo sapiens [1] were 2.2 µM, 21.5 µM and 26.3 µM, respectively.
With `CCN1CC[C@@](O)(c2ccc(Cl)c(Cl)c2)[C@H](C(=O)c2ccc(Cl)c(Cl)c2)C1`, the values for the IC50 in the experiment on P388 and in the experiment listed under Homo sapiens [1] were 3.11 µM and 16.6 µM, respectively.
As for `CCN(CC)CCC(=O)/C=C/c1ccc(C)cc1`, the half-inhibitory concentration (IC50) in the experiment on P388 was found to be 1.1 µM; in the experiment on L1210, 52.9 µM.
For `CCN1CC[C@@](O)(c2ccc(Cl)cc2)[C@H](C(=O)c2ccc(Cl)cc2)C1`, the 50% inhibitory concentration (IC50) in the experiment on P388 is 5.14 µM; in the experiment on L1210, 15.7 µM; in the experiment listed under Homo sapiens [1] it was 83.2 µM.
For `CCN(CC)CCC(=O)/C=C/c1ccc(Cl)c(Cl)c1`, in that order: 0.39 µM, 61.2 µM and 3.8 µM.
Consider `CCN1CC[C@@](O)(/C=C/c2ccc(OC)cc2)[C@H](C(=O)/C=C/c2ccc(OC)cc2)C1`, for which the half-maximal inhibitory concentration (IC50) in the experiment with P388 was 5 µM; in the experiment filed under Homo sapiens [8], 8.31 µM; in the experiment on L1210, 25.6 µM.
Consider `CCN1CC[C@@](O)(/C=C/c2ccc(C)cc2)[C@H](C(=O)/C=C/c2ccc(C)cc2)C1.Cl`, for which the IC50 worked out at 2.1 µM with P388, 6.08 µM in the experiment with L1210 and 5.01 µM in the experiment filed under Homo sapiens [1]. Further, the T/C was found to be 32% in the experiment with Mus musculus [9], 23% with Mus musculus [10] and 57% in the experiment on Mus musculus [14]. Further, the ILS at 80 mg/kg was -2% in the experiment on Mus musculus [11] and 9% in the experiment with Mus musculus [13]. Also, the ILS at 200 mg/kg in the experiment on Mus musculus [12] was determined as 28%.
As to `CCN(CC)CCC(=O)c1ccc(Cl)cc1`, the IC50 came out at 3.2 µM in the experiment on P388 and 36.9 µM in the experiment on L1210.
`CCN(CC)CCC(=O)/C=C/c1ccccc1`: the results for the IC50 in the experiment with P388, in the experiment on L1210 and in the experiment filed under Homo sapiens [1] were 1.7 µM, 25.7 µM and 9.77 µM, respectively.
`CCN(CC)CCC(=O)c1ccc(Cl)c(Cl)c1`: the half-maximal inhibitory concentration (IC50) in the experiment on P388 was determined as 0.31 µM; with L1210, 36.4 µM; in the experiment listed under Homo sapiens [1], 32.4 µM.
Take `CCN(CC)CCC(=O)/C=C/c1ccc(Cl)cc1`: the results for the IC50 with P388 and in the experiment with L1210 were 0.3 µM and 41 µM, respectively.
Regarding `CCN1CC[C@@](O)(c2ccc(OC)cc2)[C@H](C(=O)c2ccc(OC)cc2)C1`, the IC50 in the experiment with P388 was 4.17 µM; in the experiment with L1210 it was 13.5 µM; in the experiment listed under Homo sapiens [1], 19.5 µM.
As to `CCN1CC[C@@](O)(c2ccc(C)cc2)[C@H](C(=O)c2ccc(C)cc2)C1`, the IC50 came out at 8.6 µM in the experiment with P388, 38.2 µM in the experiment with L1210 and 25.1 µM in the experiment listed under Homo sapiens [1].
For `CCN(CC)CCC(=O)c1ccccc1`, the IC50 in the experiment on P388 was determined as 2.6 µM; with L1210, 20.3 µM; in the experiment listed under Homo sapiens [1] it was 25.1 µM.
The matching figures for `CCN1CC[C@@](O)(c2ccc(O)cc2)[C@H](C(=O)c2ccc(O)cc2)C1`: 1.4 µM, 9.75 µM and 20.9 µM.
On to `CCN(CC)CCC(=O)c1ccc(OC)cc1`, for which the IC50 in the experiment on P388 came to 1.6 µM; in the experiment on L1210 it was 43.8 µM.
For `CCN1CC[C@@](O)(/C=C/c2ccc(C)cc2C)[C@H](C(=O)/C=C/c2ccc(C)cc2C)C1`, the IC50 with P388 was 2.59 µM; with L1210, 20.9 µM.
Regarding `CCN(CC)CCC(=O)/C=C/c1ccc(OC)cc1`, the IC50 amounted to 0.67 µM in the experiment with P388 and 44.3 µM in the experiment on L1210.
Regarding `O=C(/C=C/c1ccccc1)CCN1CCN(CCC(=O)/C=C/c2ccccc2)CC1`, the results for the IC50 with P388, in the experiment on L1210 and in the experiment filed under Homo sapiens [1] were 0.62 µM, 5.78 µM and 12 µM, respectively.
For `CCN1CC[C@@](O)(c2ccccc2)[C@H](C(=O)c2ccccc2)C1`, in that order: 1.07 µM, 20.1 µM and 30.2 µM.
The matching figures for `CCN1CC[C@@](O)(/C=C/c2ccc(Cl)cc2)[C@H](C(=O)/C=C/c2ccc(Cl)cc2)C1`: 1.1 µM, 6.96 µM and 25.7 µM.
`N[C@@H](Cc1ccc(N(CCCl)CCCl)cc1)C(=O)O` returned an IC50 in the experiment listed under Homo sapiens [1] of 26.3 µM.
